According to paper PMC3070847 (Bioorganic & medicinal chemistry letters, 2011):

Target: HIV-1 IN (Human immunodeficiency virus type 1 group M subtype B, UniProt P04585)
Assay: Biochemical gel assay of HIV-1 IN
Details: IN IC50 3'-P, 3' processing function
Outline: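 Recombinant HIV-1 integrase was used as the enzyme in the biochemical evaluation.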

SMILES	IC50
CCOCn1c(C(=O)c2cc(C)cc(C)c2)c(CC)c(=O)n(O)c1=O [Compound 24]	> 111 µM
CCc1c(C(=O)c2ccccc2)n(COCc2ccccc2)c(=O)n(O)c1=O [Compound 17]	> 111 µM
CCOCn1c(C(=O)c2ccccc2)c(CC)c(=O)n(O)c1=O [Compound 23]	> 111 µM
CCc1c(C(=O)c2ccccc2)n(COCc2ccc(F)cc2)c(=O)n(O)c1=O [Compound 18]	> 111 µM
CCc1c(C(=O)c2ccccc2)n(COCCc2ccc(F)cc2)c(=O)n(O)c1=O [Compound 21]	> 111 µM
CCc1c(C(=O)c2cc(C)cc(C)c2)n(COCc2ccccc2)c(=O)n(O)c1=O [Compound 20]	> 111 µM
CCc1c(C(=O)c2cc(C)cc(C)c2)n(COCc2ccc(F)cc2)c(=O)n(O)c1=O [Compound 19]	> 111 µM
CCc1c(C(=O)c2cc(C)cc(C)c2)n(COCCc2ccc(F)cc2)c(=O)n(O)c1=O [Compound 22]	> 111 µM
